A selection: hits, their analogues and other compounds. The true share with any hit is near 6%.
Ecoli tolC: growth inhibitors of E. coli BW25113 tolC mutant; growth inhibition, % at 10 µM (by protocol); OD615; 65,000 compounds, 2.2% hits;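 active = growth inhibition at or above a cutoff equal to the mean over every tested compound plus 3 SD, cut at about 60% in these data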;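 note: growth measured after 20 h incubation at 37 °C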
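Material: E. coli BW25113 ΔtolC::kan, tolC deletion mutant strain. Measure: percent growth inhibition. Schedule: 37 °C, 20 h exposure. Doses: single-point testing at 10 µM. Signal: A615 absorbance measurement. Buffer or medium: kanamycin-containing LB broth (50 µg/mL).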
Ecoli WT expand: E. coli BW25113 growth inhibition, expanded screen; OD600 absorbance; 98,000 compounds, 0.15% hits; growth inhibition, % at 100 µM; AID 710;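 active = growth inhibition above about 50% at one test dose, limit read from the data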;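 note: growth measured after 20 h incubation at 37 °C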
PostGolgi ctrl: growth of the yeast control strain, post-Golgi counter-screen. efflux-deficient yeast background strain, growth absorbance A615, 16 h. inhibition, % at 10 µM. 98,000 compounds, 5% hits. AID 738
PostGolgi yeast: growth inhibition of a yeast mutant, post-Golgi transport screen; post-Golgi transport phenotypic cell assay; inhibition, % at 10 µM; 98,000 compounds, 0.9% hits; AID 739;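 note: yeast cells grown in 1536-well plates; yeast grown about 18 h at 30C before absorbance read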
EphB4 ephrin blk: antagonists of human EphB4-ephrin-B2 interaction | 97,000 compounds, 0.15% hits | EphB4 LBD / TNYL-RAW-Alexa532 peptide, fluorescence polarization | inhibition, % at 7 µM | P54760;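 active = inhibition above the screen-wide mean inhibition plus 3 SD, cut at about 15% in these data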;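 note: 0% = DMSO wells and 100% = excess unlabeled TNYL-RAW peptide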
Target sequence (P54760 whole entry, looked up, the tested form may be a part): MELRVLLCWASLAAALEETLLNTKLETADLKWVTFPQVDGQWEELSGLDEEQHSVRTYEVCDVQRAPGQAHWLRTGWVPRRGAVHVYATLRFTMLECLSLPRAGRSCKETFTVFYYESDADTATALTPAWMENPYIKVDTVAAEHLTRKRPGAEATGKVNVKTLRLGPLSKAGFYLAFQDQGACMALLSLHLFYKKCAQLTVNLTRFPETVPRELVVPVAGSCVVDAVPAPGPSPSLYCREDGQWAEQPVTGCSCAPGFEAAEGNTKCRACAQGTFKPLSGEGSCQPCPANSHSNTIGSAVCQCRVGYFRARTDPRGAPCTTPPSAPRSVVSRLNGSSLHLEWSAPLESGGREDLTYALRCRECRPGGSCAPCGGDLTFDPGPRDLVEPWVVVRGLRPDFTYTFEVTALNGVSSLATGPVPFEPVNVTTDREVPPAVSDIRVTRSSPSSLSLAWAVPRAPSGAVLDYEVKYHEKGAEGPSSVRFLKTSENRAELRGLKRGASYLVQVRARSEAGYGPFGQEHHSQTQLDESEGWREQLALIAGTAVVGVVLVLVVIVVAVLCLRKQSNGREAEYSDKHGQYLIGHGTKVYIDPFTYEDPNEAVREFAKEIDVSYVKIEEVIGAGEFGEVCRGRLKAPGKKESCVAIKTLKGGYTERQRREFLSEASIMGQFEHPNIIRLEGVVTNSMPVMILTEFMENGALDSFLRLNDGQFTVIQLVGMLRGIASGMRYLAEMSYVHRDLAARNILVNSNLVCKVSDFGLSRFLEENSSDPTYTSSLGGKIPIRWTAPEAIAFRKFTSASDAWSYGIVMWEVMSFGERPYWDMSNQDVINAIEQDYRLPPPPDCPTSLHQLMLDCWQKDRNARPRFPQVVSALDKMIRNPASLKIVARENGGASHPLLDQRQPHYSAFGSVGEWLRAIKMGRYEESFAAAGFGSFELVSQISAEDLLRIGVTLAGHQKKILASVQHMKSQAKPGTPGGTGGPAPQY
Active calls of the source: *; x = no result given. Cut-off read from the data, not from the text of the source, unless noted: active = inhibition above about 30%; inactive = the rest.

SMILES	Ecoli tolC	Ecoli WT expand	PostGolgi ctrl	PostGolgi yeast	EphB4 ephrin blk
Cc1cc(-c2ccccc2)nc(N2CCC(C(=O)NCC3CCCCC3)CC2)n1	x	x	x	x	0
Cc1noc(C)c1COC(=O)CCCc1c[nH]c2ccccc12	5	-16	-7	8	x
O=C(CCCSc1nc2ccccc2[nH]1)N1CCN(c2ccc([N+](=O)[O-])cc2)CC1	x	-11	32*	-4	6
Cc1ccccc1NCN1C(=O)C2C3C=CC(C3)C2C1=O (centres undefined)	6	-2	32*	-4	-1
CC1CC(OCC(O)CN2CCN(Cc3ccccc3)CC2)CC(C)(C)C1 (centres undefined)	x	15	32*	83*	-7
CCOc1ccc(-c2nnc(NC(=O)c3ccc(OCC(C)C)c(OC)c3)o2)cc1	100*	9	4	18	0
Fc1ccc(Cn2c(-c3cscn3)nc3ccccc32)c(Cl)c1	x	-1	34*	3	-1
O=C(NCC(c1cccnc1)N1CCN(c2ccccc2F)CC1)c1cccc(Cl)c1 (centres undefined)	8	-6	24	47*	4
CC(Oc1ccc(Cl)cc1Cl)C(=O)Nc1ccc(S(=O)(=O)Nc2cnc3ccccc3n2)cc1 (centres undefined)	x	8	49*	57*	-4
O=C(C1CCN(S(=O)(=O)c2cccc3cccnc23)CC1)N1CCN(c2ccc(Cl)cc2)CC1	27	-13	17	-1	-1
CCOC(=O)C1CCN(C(=O)Cn2cccc2C(=O)c2ccccc2)CC1	x	-7	7	4	-1
CC(C)C1C(c2ccccc2)N(C)C(c2ccccc2)CC1(O)c1ccccc1 (centres undefined)	x	-6	33*	-11	6
O=C(CN1CCNCC1)Nc1ccc(Oc2ccccc2)cc1	x	10	39*	5	5
O=c1cc(CSc2nc3ccccc3[nH]2)c2ccccc2[nH]1	x	-7	7	-6	-3
Cc1ccccc1N1C(=O)N(c2cccc(C(F)(F)F)c2)C2CS(=O)(=O)CC21 (centres undefined)	6	3	39*	6	-12
CN(Cc1cccs1)S(=O)(=O)c1cccs1	9	8	9	-7	-1
CCOc1cc(C(=O)Nc2cccc3ncccc23)cc(OCC)c1OCC	x	4	1	20	6
CCc1ccc(N(C(=O)c2csnn2)C(C(=O)NC(C)(C)C)c2ccncc2)cc1 (centres undefined)	x	-1	-2	35*	3
Cc1ccc(-n2nc(C(=O)N/N=C/c3cccc(C(F)(F)F)c3)c3ccccc3c2=O)cc1C	x	-9	-3	19	-8
CCOC(=O)N1CCC(NC(=O)c2cccc3c2C(=O)N(c2ccc(OC)cc2)C3)CC1	49	-20	38*	-1	0
Cc1cc(C)cc(NCC(=O)Nc2c(C)cccc2C)c1	6	11	37*	3	3
O=S1(=O)C=C(SCc2ccc(Cl)c(Cl)c2)Nc2ccccc21	x	3	16	-16	-1
O=C(Nc1ccc2oc(-c3ccccc3)nc2c1)c1cccnc1	25	-5	15	-10	1
COc1ccc(-c2nc(-c3ccccc3)c(-c3cccs3)[nH]2)cc1OC	x	-9	34*	4	6
Cc1cccnc1Nc1nc(-c2ccc(O)cc2O)cs1	100*	10	59*	-1	4
SMILES	Ecoli tolC	Ecoli WT expand	PostGolgi ctrl	PostGolgi yeast	EphB4 ephrin blk
Cc1sc(-c2ccncc2)nc1OC(=O)c1ccccc1	x	7	7	2	4
O=C(NCCc1ccccc1F)C1CCCN1S(=O)(=O)c1ccc2ccccc2c1 (centres undefined)	x	x	x	x	8
COc1ccc(Oc2ccccc2C=O)cc1	x	3	5	5	1
COc1ccc(-c2cc(C(=O)OC3CCOC3=O)c3ccccc3n2)cc1 (centres undefined)	x	-4	2	4	8
CC(=O)COc1ncn(-c2ccccc2)n1	x	-6	0	10	-4
CCc1ccc(NC(=O)CSc2nnc(Cc3cccn3C)n2-c2ccc(F)cc2)cc1	66*	-15	9	-5	x
C=CCN1C(=O)CSC1=Nc1ccc(O)cc1	x	12	2	-2	-6
COc1ccc(/C=N/NC(=O)c2ccc(Cn3cc([N+](=O)[O-])cn3)o2)c(OC)c1C	x	-2	6	-2	-5
COc1ccc(-c2nc3c4ccccc4[nH]c(=O)n3n2)cc1	x	-14	13	14	-5
COc1ccc(OC)c(NC(=O)CSc2ccc3ccccc3c2)c1	x	-12	40*	19	-6
COc1ccccc1-c1cc(C(=O)NCc2ccc(F)cc2)no1	92*	-10	59*	4	8
O=C(Nc1cccnc1)c1ccc(COc2cc(Cl)ccc2Cl)o1	x	-7	60*	13	-5
CC(C)CCn1c(=O)c2ccccc2c2ccccc2c1=O	x	1	22	3	-2
COc1ccc(OC)c2c1sc(=NC(=O)c1cccc(N3C(=O)CCC3=O)c1)n2C	x	-5	31*	-11	-1
O=C(Nc1ccccc1)N1CCCC2CCCCC21 (centres undefined)	18	9	1	30*	-4
O=C(NCC(c1cccnc1)N1CCOCC1)c1cccc(Cl)c1 (centres undefined)	-15	-1	7	-4	12
Cc1cccc(OCC(=O)Nc2ccccc2N2CCN(C(=O)C(C)C)CC2)c1C	56	8	42*	3	5
CC(C)c1ccc(CN(C(=O)C2COc3ccccc3O2)C2CCS(=O)(=O)C2)cc1 (centres undefined)	x	-2	63*	1	3
CC(Cc1cccs1)NC(=O)Nc1ccc(Cl)cc1 (centres undefined)	x	10	12	16	3
CC1CC(C)CN(CCOc2ccc(Cl)cc2Cl)C1 (centres undefined)	x	40	29	89*	-3
O=C1Nc2ccc(F)cc2C12SCCS2	x	8	4	-1	4
N#CC1=C(N)Oc2c(ccc3ccccc23)C1c1ccsc1 (centres undefined)	x	7	49*	-2	2
COc1ccc2[nH]c(=O)c(CN(Cc3cccnc3)C(=O)Nc3ccccc3)cc2c1	-1	-5	94*	105*	x
CCOc1ccc(OCCSc2nnnn2C2CCCCC2)cc1	65*	-2	-1	-6	-1
COc1cc(-c2c(C#N)c(N)nc(SCc3ccncc3)c2C#N)cc(OC)c1OC	21	-12	18	1	-1
SMILES	Ecoli tolC	Ecoli WT expand	PostGolgi ctrl	PostGolgi yeast	EphB4 ephrin blk
Cc1cccc(-c2nnc(-c3cccc(NC(=O)Cc4cccs4)c3)o2)c1	x	1	26	81*	0
Cc1sc(NC(=O)c2ccco2)c(C(c2ccncc2)N2CCOCC2)c1C (centres undefined)	10	0	33*	-4	2
CCOC(=O)c1cccnc1SCc1cc(=O)n2ccccc2n1	0	4	28	63*	0
CCCSc1nsc(NC(=O)C(c2ccccc2)c2ccccc2)n1	x	-5	35*	16	-8
COc1c(N2CCNC(C)C2)c(F)cc2c(=O)c(C(=O)O)cn(C3CC3)c12 (centres undefined)	97*	x	x	x	x
Cc1ccc2cc(C)c3nnc(SCC(=O)Nc4nc5c(s4)CCCC5)n3c2c1C	x	-6	0	5	1
O=C(Cc1c(F)cccc1Cl)Nc1ccncc1	-3	10	25	37*	1

Source: PubChem BioAssay
